The term inhibition denotes the drop in the measured response relative to a control, in per cent. Usually Ki stands for a dissociation constant, usually derived from enzyme kinetics or from competition with a known ligand.

Activity calls are given as the source filed them. The rule behind the calls is not given here.

We go through nine molecules from ChEMBL document CHEMBL4152209, “Synthesis of 7β-hydroxy-8-ketone opioid derivatives with antagonist activity at mu- and delta-opioid receptors” (Eur J Med Chem, 2018).

For data set [1], the target named is T1, Mu-type opioid receptor (Homo sapiens, UniProt P35372). To be noted: at 1 µM.
T1 sequence (P35372 whole entry): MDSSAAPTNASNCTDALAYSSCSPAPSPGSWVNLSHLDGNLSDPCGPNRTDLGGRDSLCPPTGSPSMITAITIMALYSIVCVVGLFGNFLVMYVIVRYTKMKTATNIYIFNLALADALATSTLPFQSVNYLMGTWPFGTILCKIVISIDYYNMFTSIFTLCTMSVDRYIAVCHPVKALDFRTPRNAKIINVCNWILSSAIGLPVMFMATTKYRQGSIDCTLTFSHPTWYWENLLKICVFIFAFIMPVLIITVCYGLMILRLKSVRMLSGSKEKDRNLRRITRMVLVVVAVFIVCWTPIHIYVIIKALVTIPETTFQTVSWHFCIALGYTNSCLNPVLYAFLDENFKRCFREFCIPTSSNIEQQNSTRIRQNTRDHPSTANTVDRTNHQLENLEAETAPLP
In data set [2] the target is Kappa-type opioid receptor (Homo sapiens) (UniProt P41145). To be noted: at 1 µM.
Chain of Kappa-type opioid receptor (Homo sapiens) (P41145 whole entry): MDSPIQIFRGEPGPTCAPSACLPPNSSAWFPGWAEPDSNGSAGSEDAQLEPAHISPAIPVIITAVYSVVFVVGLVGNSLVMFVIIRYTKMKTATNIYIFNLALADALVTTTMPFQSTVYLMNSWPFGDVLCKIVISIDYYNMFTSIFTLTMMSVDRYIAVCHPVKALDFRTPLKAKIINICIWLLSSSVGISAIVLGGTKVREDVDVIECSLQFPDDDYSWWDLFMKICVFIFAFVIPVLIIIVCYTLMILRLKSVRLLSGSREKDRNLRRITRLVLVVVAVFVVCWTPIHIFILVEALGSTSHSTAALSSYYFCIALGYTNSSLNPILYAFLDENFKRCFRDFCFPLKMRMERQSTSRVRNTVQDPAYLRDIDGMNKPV
For data set [3] the target is unchanged. To be noted: at 10 µM.
The target in data set [4] is T2, Delta-type opioid receptor (Homo sapiens, UniProt P41143). The data set can be described thus: Displacement of [3H]diprenorphine from human DOR expressed in African green monkey COS1 cell membranes at 1 uM incubated for 1 hr by scintillation counting method. In general terms: Displacement assays read how much labelled ligand stays bound in the presence of the test substance.
T2 sequence (P41143 whole entry): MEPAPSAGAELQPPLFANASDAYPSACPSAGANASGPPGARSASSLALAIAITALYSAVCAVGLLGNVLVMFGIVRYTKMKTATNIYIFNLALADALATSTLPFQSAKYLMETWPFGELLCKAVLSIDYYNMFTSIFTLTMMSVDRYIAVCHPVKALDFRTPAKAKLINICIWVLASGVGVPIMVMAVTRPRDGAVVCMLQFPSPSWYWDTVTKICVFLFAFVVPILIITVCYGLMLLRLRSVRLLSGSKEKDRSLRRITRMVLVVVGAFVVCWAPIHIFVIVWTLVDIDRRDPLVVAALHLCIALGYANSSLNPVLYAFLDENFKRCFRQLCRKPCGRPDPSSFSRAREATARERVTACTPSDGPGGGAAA

The target of data set [5] is T1, Mu-type opioid receptor. To be noted: at 10 µM.
For data set [6], the target named is T2, Delta-type opioid receptor. Description: Displacement of [3H]diprenorphine from human DOR expressed in African green monkey COS1 cell membranes at 10 uM incubated for 1 hr by scintillation counting method.
Data set [7] relates to HEK293. Description: Toxicity in HEK293 cells assessed as reduction in cell viability at <100 uM incubated for 24 hrs by cell-titer Glo reagent based assay. To be noted: human, hek293, 24 h. Put shortly:
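HEK-293 cells, 9000 per well, were switched to Opti-MEM and exposed to compound (0.1–100 µM) for 24 h. Viability was read as lysate ATP by CellTiter-Glo luminescence.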

The target in data set [8] is T2, Delta-type opioid receptor. Description: Agonist activity at human DOR expressed in African green monkey COS1 cell membranes assessed as stimulation of [35S]GTPgS binding at 50 uM by scintillation counting method. It is filed as functional. Put shortly:
(§1)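 Membranes (5 µg) from stably transfected cells expressing hMOR or hDOR were incubated 1 h at 23 °C in 50 mM Tris-HCl pH 7.3 with 5 mM MgCl₂, 100 mM NaCl, 1 mM EDTA, 30 µM GDP and 0.2 nM [35S]GTPγS. Reference opioids were used at 1 or 10 µM and test ligands at 20 or 50 µM. Nonspecific binding was taken with 10 µM GTP. Samples were filtered and counted; three experiments in triplicate.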
A general note: GTPγS is a poorly hydrolysed GTP analogue; its binding reports G protein activation.

Data set [9] addresses T1, Mu-type opioid receptor. The data set can be described thus: Displacement of [3H]diprenorphine from human MOR expressed in African green monkey COS1 cell membranes incubated for 1 hr by scintillation counting method.
The target in data set [10] is T2, Delta-type opioid receptor. The data set can be described thus: Antagonist activity at human DOR expressed in African green monkey COS1 cell membranes assessed as inhibition of SNC80-induced [35S]GTPgS binding at 50 uM by scintillation counting method. It is filed as functional. In a few lines: (§2)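 Antagonism in [35S]GTPγS binding used 5 µg of hMOR or hDOR transfected-cell membranes, 1 h at 23 °C, in Tris-HCl pH 7.3 with MgCl₂, NaCl, EDTA, 30 µM GDP and 0.2 nM [35S]GTPγS. Test ligands at 20 or 50 µM were co-incubated with DAMGO (1 µM, MOR) or SNC80 (DOR). Read by filtration and scintillation; n=3 in triplicate.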

The target in data set [11] is T1, Mu-type opioid receptor. The data set can be described thus: Antagonist activity at human MOR expressed in African green monkey COS1 cell membranes assessed as inhibition of DAMGO-induced [35S]GTPgS binding at 50 uM by scintillation counting method. It counts as functional. In a few lines: as §2
Data set [12] concerns the target T2, Delta-type opioid receptor. Description: Agonist activity at human DOR expressed in African green monkey COS1 cell membranes assessed as stimulation of [35S]GTPgS binding at 20 uM by scintillation counting method. It counts as functional. Put shortly:
as §1

The target in data set [13] is T1, Mu-type opioid receptor. The data set can be described thus: Antagonist activity at human MOR expressed in African green monkey COS1 cell membranes assessed as inhibition of DAMGO-induced [35S]GTPgS binding at 20 uM by scintillation counting method. It is filed as functional. Put shortly: as §2
Data set [14] concerns the target T2, Delta-type opioid receptor. The data set can be described thus: Displacement of [3H]diprenorphine from human DOR expressed in African green monkey COS1 cell membranes incubated for 1 hr by scintillation counting method. In a few lines: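 hDOR membranes from stably transfected cells, diluted in 50 mM Tris-HCl pH 7.4 with 1 mM EDTA, were incubated with 1 nM [3H]diprenorphine (KD 1.1 nM; Bmax 4.7 pmol/mg) and competitor (1 × 10⁻⁷ to 5 × 10⁻⁵ M) for 1 h at 23 °C. Samples were then filtered on PEI-soaked GF/B and counted by scintillation. Ki was derived from KD; three experiments in triplicate.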

Consider `COC(=O)N1CC[C@]23c4c5ccc(OC(C)=O)c4O[C@H]2[C@@H](OC(C)=O)C=C[C@H]3[C@H]1C5`, for which the inhibition was 1% in [1]; 0% in [2]; 1% in [3]; 1% in data set [4]; 3% in [5]; 9% in data set [6].
Regarding `COC(=O)N1CC[C@]23c4c5ccc(OC)c4O[C@H]2[C@@H](OC)[C@H](O)C(=O)[C@H]3[C@H]1C5`, the inhibition was 5% in data set [1]; 5% in data set [2]; 0% in data set [3]; 5% in data set [4]; 5% in data set [5]; 19% in data set [6]. In addition, the Activity entry in data set [7] is “Non-Toxic”.
Consider `COC(=O)N1CC[C@]23c4c5ccc(OC)c4O[C@H]2[C@@H](OC)C=C[C@H]3[C@H]1C5`, for which the inhibition is 3% in data set [1]; 6% in [2]; 2% in data set [3]; 2% in [4]; 11% in data set [5]; 10% in data set [6].
With `C[C@@H](NC(=O)[C@@H](N)Cc1ccc(O)cc1)C(=O)NCC(=O)N(C)[C@@H](Cc1ccccc1)C(=O)NCCO`, the inhibition in data set [1] was found to be 67%; in data set [5], 85%.
`COC(=O)N1CC[C@]23c4c5ccc(O)c4O[C@H]2[C@@H](O)C=C[C@H]3[C@H]1C5`: the outcome in [8] and in data set [12] was inactive. Also, the Ki in [9] was 0.814 to 1.72 µM; in [14] it was 1.69 to 2.63 µM. Moreover, the inhibition was found to be 16% in data set [1]; 7% in [2]; 27% in data set [3]; 21% in [4]; 58% in [5]; 59% in data set [6]. Moreover, the inhibition entry in data set [10], in data set [11] and in data set [13] was “Active” in each case. Also, the Activity result in data set [7] is reported as “Non-Toxic”.
Turning to `COC(=O)N1CC[C@]23c4c5ccc(OC(C)=O)c4O[C@H]2[C@@H](OC(C)=O)[C@H](O)C(=O)[C@H]3[C@H]1C5`, the inhibition in data set [1] stood at 7%; in data set [2], 4%; in data set [3], 8%; in data set [4], 22%; in data set [5], 9%; in [6] it was 51%. Moreover, the Activity entry in data set [7] is reported as “Non-Toxic”.
Turning to `COC(=O)N1CC[C@]23c4c5ccc(O)c4O[C@H]2[C@@H](O)[C@H](O)C(=O)[C@H]3[C@H]1C5`, the outcome in data set [8] and in [12] was inactive. Besides, the inhibitory constant (Ki) lay in the range of 1.08 to 2.58 µM in data set [9] and 1.13 to 1.83 µM in [14]. The inhibition is 8% in [1]; 6% in [2]; 21% in [3]; 24% in data set [4]; 48% in data set [5]; 63% in [6]. The inhibition result in data set [10], in data set [11] and in data set [13] was “Active” in each case. For the same molecule, the Activity entry in [7] was “Non-Toxic”.
Take `Oc1ccc2c3c1O[C@H]1c4[nH]c5ccccc5c4C[C@@]4(O)[C@@H](C2)N(CC2CC2)CC[C@]314`: the inhibition in [4] and in data set [6] was 94% in each case.
Regarding `CN1CC[C@]23c4c5ccc(O)c4O[C@H]2[C@@H](O)C=C[C@H]3[C@H]1C5`, the outcome in data set [8] and in data set [12] was Active. Further, the inhibition turned out to be 31% in data set [4] and 63% in data set [6].
